From ChEMBL document CHEMBL1143434, “A diaminocyclohexyl analog of SNS-032 with improved permeability and bioavailability properties” (Bioorg Med Chem Lett, 2008)

How the values were obtained:
[1] = target: Cyclin-dependent kinase 2 (Homo sapiens, UniProt P24941); assay: Inhibition of CDK2/cyclin A by IMAP florescence polarization assay
[2] = target: Cyclin-dependent kinase 9 (Homo sapiens, UniProt P50750); assay: Inhibition of CDK9 in human HCT116 cells assessed as phosphor-ser2 level of RNA polymerase 2 after 16 hrs by high content cellular assay; format: cell-based, HCT-116
Chain of Cyclin-dependent kinase 9 (P50750 whole entry): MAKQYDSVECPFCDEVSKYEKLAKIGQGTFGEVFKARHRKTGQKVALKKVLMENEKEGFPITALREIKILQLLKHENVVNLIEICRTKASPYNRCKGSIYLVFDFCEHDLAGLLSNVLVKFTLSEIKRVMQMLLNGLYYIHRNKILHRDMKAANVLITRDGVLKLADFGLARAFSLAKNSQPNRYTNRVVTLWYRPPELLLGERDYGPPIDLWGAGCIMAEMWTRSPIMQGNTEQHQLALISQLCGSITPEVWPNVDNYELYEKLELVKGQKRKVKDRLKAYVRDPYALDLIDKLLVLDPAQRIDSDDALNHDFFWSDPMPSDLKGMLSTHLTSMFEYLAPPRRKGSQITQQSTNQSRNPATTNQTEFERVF

[3] = AUC in CD1 mouse at 10 mg/kg, po; format: ADME, organism-based; set-up: dose 10 mg/kg, route oral; settings: plasma
In short: (§1)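 Female CD-1 mice, 6–8 weeks old, 3 mice per timepoint. Single oral gavage dose of 10, 30 or 45 mg/kg at 10 mL/kg in 2.1 mM tartaric acid, pH 4.0. Terminal cardiac-puncture blood taken at 0.25–8 h into K2-EDTA and spun to plasma. Plasma read by LC–MS/MS (LLOD 1 ng/mL). Concentrations were averaged per timepoint before PK estimation.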

[4] = Half life in CD1 mouse at 5 mg/kg, iv; format: ADME, organism-based; set-up: dose 5 mg/kg, route intravenous; settings: in vivo
In short: (§2)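 Single IV tail-vein dose of 5 mg/kg at 5 mL/kg in 2.1 mM tartaric acid, pH 4.0, to female CD-1 mice aged 6–8 weeks, 3 per timepoint. Blood taken by cardiac puncture after euthanasia at 0.083–8 h into K2-EDTA, and plasma analysed by LC–MS/MS (LLOD 1 ng/mL). PK parameters were estimated from mean concentrations per timepoint.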

[5] = AUC in CD1 mouse at 5 mg/kg, iv; format: ADME, organism-based; set-up: dose 5 mg/kg, route intravenous; settings: plasma; in short: as §2
[6] = Bioavailability in CD1 mouse at 10 mg/kg, po; format: ADME, organism-based; settings: in vivo; in short: as §1
[7] = Clearance in CD1 mouse at 5 mg/kg, iv; format: ADME, organism-based; set-up: dose 5 mg/kg, route intravenous; settings: in vivo; in short: as §2
[8] = Cmax in CD1 mouse at 5 mg/kg, iv; format: ADME, organism-based; set-up: dose 5 mg/kg, route intravenous; settings: in vivo; in short: as §2
[9] = Half life in CD1 mouse at 10 mg/kg, po; format: ADME, organism-based; set-up: dose 10 mg/kg, route oral; settings: in vivo; in short: as §1
[10] = Volume of distribution at steady state in CD1 mouse at 5 mg/kg, iv; format: ADME, organism-based; set-up: dose 5 mg/kg, route intravenous; settings: in vivo, read-out: Vdss; in short: as §2
[11] = Cmax in CD1 mouse at 10 mg/kg, po; format: ADME, organism-based; set-up: dose 10 mg/kg, route oral; settings: in vivo; in short: as §1
[12] = target: Cyclin-dependent kinase 7/ cyclin H (Homo sapiens, UniProt P50613); assay: Inhibition of CDK7/cyclinH by Upstate enzymatic assay
Chain of Cyclin-dependent kinase 7/ cyclin H (P51946 whole entry): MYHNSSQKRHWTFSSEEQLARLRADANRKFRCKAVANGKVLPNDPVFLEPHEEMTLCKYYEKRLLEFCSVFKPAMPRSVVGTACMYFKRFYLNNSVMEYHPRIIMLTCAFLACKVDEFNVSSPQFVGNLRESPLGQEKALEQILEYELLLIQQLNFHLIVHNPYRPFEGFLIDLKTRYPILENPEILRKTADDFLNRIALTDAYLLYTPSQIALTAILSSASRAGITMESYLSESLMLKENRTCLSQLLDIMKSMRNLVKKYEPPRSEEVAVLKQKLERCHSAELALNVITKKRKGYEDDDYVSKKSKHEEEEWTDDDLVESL
Chain of Cyclin-dependent kinase 7/ cyclin H (P50613 whole entry): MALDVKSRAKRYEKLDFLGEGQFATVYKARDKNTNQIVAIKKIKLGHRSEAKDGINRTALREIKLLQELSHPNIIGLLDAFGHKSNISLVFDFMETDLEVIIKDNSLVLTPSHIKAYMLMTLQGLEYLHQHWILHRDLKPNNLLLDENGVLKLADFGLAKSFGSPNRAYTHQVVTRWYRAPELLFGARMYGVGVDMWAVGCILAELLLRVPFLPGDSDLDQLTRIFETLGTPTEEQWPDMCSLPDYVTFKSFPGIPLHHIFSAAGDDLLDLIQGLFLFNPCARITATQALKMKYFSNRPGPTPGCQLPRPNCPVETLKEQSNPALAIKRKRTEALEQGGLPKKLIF

[13] = AUC in CD1 mouse at 30 mg/kg, po; format: ADME, organism-based; set-up: dose 30 mg/kg, route oral; settings: plasma; in short: as §1
[14] = Bioavailability in CD1 mouse at 30 mg/kg, po; format: ADME, organism-based; settings: in vivo; in short: as §1
[15] = Metabolic stability in human liver microsomes at 1 uM after 30 mins; format: ADME, Microsome; settings: read-out: Stability
In short: (§3)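 Liver microsomes at 0.5 mg/mL protein in 100 mM sodium phosphate, pH 7.4, with 3.3 mM MgCl2, pre-equilibrated 10 min at 37 °C. Reaction started with 1 mM NADPH. Aliquots taken at 0, 30 and 60 min and quenched in acetonitrile with internal standard, then centrifuged and analysed by LC–MS/MS. Lidocaine and dextromethorphan served as positive controls.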

[16] = AUC in CD1 mouse at 45 mg/kg, po; format: ADME, organism-based; set-up: dose 45 mg/kg, route oral; settings: plasma; in short: as §1
[17] = Metabolic stability in mouse liver microsomes at 1 uM after 60 mins; format: ADME, Microsome; settings: read-out: Stability; in short: as §3
[18] = Metabolic stability in human liver microsomes at 1 uM after 60 mins; format: ADME, Microsome; settings: read-out: Stability; in short: as §3
[19] = Efflux ratio of permeability from basolateral to apical side to apical to basolateral side in MDCK2 cells at 2 uM after 3 hrs; format: ADME, cell-based, Canis lupus familiaris, MDCK-II; settings: dog, MDCK
In short: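 MDCK II cells grown in DMEM with 10% FBS and antibiotics, seeded 50,000 cells/well on transwells and cultured 5 days; monolayers PBS-washed. Compound at 2 μM in DMEM added to apical or basolateral side; both compartments sampled after 3 h at 37 °C in humidified CO₂. Quantified by LC–MS/MS with verapamil internal standard; Papp calculated per direction.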

[20] = Inhibition of CDK6/cyclin D by IMAP florescence polarization assay
In short: (§4)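 IMAP fluorescence polarization kinase assay measuring phosphorylation of a fluorescein-labeled substrate. Run in IMAP tween reaction buffer with 1 mM DTT and sodium vanadate.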

[21] = target: Cyclin-dependent kinase 1/cyclin B1 (Homo sapiens, UniProt P06493); assay: Inhibition of CDK1/cyclin B by IMAP florescence polarization assay; format: protein-complex assay; in short: as §4
Chain of Cyclin-dependent kinase 1/cyclin B1 (P06493 whole entry): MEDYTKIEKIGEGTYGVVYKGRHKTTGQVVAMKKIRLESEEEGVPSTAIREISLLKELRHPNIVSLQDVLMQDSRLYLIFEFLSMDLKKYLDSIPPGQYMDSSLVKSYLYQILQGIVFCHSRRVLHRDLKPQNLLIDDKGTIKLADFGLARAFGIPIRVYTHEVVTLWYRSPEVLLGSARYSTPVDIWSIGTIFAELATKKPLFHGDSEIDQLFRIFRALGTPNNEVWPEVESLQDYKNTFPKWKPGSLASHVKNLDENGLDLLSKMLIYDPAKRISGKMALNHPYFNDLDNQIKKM
Chain of Cyclin-dependent kinase 1/cyclin B1 (P14635 whole entry, further chain): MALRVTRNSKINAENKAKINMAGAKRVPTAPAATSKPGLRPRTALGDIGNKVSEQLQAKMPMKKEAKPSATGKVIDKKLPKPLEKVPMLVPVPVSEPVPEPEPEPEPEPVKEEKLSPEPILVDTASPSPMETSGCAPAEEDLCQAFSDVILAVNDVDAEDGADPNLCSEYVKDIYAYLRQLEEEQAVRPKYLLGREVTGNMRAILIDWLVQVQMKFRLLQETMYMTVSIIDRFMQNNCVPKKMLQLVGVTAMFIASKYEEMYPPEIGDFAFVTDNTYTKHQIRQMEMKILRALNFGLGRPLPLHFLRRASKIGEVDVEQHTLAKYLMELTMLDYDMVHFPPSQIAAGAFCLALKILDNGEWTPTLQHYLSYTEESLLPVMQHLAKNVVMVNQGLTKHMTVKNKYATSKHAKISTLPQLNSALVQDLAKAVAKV

[22] = Metabolic stability in mouse liver microsomes at 1 uM after 30 mins; format: ADME, Microsome; settings: read-out: Stability; in short: as §3
[23] = Cmax in CD1 mouse at 30 mg/kg, po; format: ADME, organism-based; set-up: dose 30 mg/kg, route oral; settings: in vivo; in short: as §1
[24] = Bioavailability in CD1 mouse at 45 mg/kg, po; format: ADME, organism-based; settings: in vivo; in short: as §1
[25] = Half life in CD1 mouse at 45 mg/kg, po; format: ADME, organism-based; set-up: dose 45 mg/kg, route oral; settings: in vivo; in short: as §1
[26] = Cmax in CD1 mouse at 45 mg/kg, po; format: ADME, organism-based; set-up: dose 45 mg/kg, route oral; settings: in vivo; in short: as §1
CDK9/cyclin T1 = CDK9/cyclin T1 (Homo sapiens, UniProt P50750); assay: Inhibition of CDK9/cyclinT by IMAP florescence polarization assay; in short: as §4
Chain of CDK9/cyclin T1 (O60563 whole entry): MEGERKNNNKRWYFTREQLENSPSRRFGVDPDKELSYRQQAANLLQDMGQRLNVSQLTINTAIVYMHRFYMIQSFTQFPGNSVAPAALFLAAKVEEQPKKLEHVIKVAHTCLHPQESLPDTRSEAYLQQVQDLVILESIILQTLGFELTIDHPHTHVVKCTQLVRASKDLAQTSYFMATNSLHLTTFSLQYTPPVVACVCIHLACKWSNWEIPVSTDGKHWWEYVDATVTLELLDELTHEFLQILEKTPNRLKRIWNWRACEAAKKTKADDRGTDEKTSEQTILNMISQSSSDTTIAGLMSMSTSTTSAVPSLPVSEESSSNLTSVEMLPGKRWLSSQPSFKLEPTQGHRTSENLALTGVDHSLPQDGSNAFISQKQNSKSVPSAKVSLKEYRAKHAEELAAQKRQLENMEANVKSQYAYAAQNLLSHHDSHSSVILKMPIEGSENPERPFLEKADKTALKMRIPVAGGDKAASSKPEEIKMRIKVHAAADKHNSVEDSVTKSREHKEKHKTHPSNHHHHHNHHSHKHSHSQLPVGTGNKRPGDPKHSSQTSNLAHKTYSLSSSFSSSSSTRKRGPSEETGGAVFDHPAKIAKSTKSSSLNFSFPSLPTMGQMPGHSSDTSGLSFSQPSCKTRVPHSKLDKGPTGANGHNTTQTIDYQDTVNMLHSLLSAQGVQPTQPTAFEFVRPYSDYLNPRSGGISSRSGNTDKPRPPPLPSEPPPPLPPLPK
Chain of CDK9/cyclin T1 (P50750 whole entry): as the sequence (P50750 whole entry) above

[27] = Half life in CD1 mouse at 30 mg/kg, po; format: ADME, organism-based; set-up: dose 30 mg/kg, route oral; settings: in vivo; in short: as §1

Work on `CC(C)(C)c1cnc(CSc2cnc(N[C@H]3CC[C@H](O)CC3)s2)o1` yielded an IC50 [1] of 7 nM and an IC50 [2] of 3500 nM.

With `CC(C)(C)c1cnc(CSc2cnc(NCC3CCNCC3)s2)o1` the IC50 [1] was 229 nM and the IC50 [2] was > 10000 nM.

With `CC(C)(C)c1cnc(CSc2cnc(NC3CCCC(O)C3)s2)o1` (stereo not given) the IC50 [1] was 28 nM and the IC50 [2] was > 10000 nM.

With `CC(C)(C)c1cnc(CSc2cnc(N[C@H]3CC[C@@H](N)CC3)s2)o1` the IC50 [1] was 503 nM and the IC50 [2] was > 10000 nM.

For `CC(C)(C)c1cnc(CSc2cnc(NC3CCCCC3)s2)o1`, the IC50 [1] was 9 nM and the IC50 [2] was > 10000 nM.

With `CC(C)(C)c1cnc(CSc2cnc(NC3CCNCC3)s2)o1` the IC50 [1] was 538 nM and the IC50 [2] was > 10000 nM.

With `CC(C)(C)c1cnc(CSc2cnc(NCC3CCCCC3)s2)o1` the IC50 [1] was 168 nM and the IC50 [2] was > 10000 nM.

With `CC(C)(C)c1cnc(CSc2cnc(NC(=O)C3CCNCC3)s2)o1` [BMS-387032] the AUC [3] was 434 ng·h/mL, the half-life [4] was 0.6 h and the AUC [5] was 1510 ng·h/mL. It also gave a bioavailability [6] of 14%, a clearance [7] of 55 mL/min/kg and a Cmax [8] of 2230 ng/mL. It also gave a half-life [9] of 0.5 h, a Vd [10] of 3 L/kg and a Cmax [11] of 275 ng/mL.

For `CC(C)(C)c1cnc(CSc2cnc(N)s2)o1`, the IC50 [1] was 690 nM and the IC50 [2] was > 10000 nM.

`CC(C)(C)c1cnc(CSc2cnc(N[C@H]3CC[C@H](N)CC3)s2)o1` gave an IC50 [12] of 105 nM, an AUC [3] of 1430 ng·h/mL and a half-life [4] of 1.9 h. It also gave an AUC [13] of 6390 ng·h/mL, a bioavailability [14] of 92% and a remaining at 0.5 h, 1 µM [15] of 64%. It also gave an IC50 [1] of 20 nM, an AUC [5] of 1160 ng·h/mL and an AUC [16] of 10700 ng·h/mL. The remaining at 1 h, 1 µM [17] was 77%, the remaining at 1 h, 1 µM [18] was 53% and the bioavailability [6] was 62%. The efflux ratio at 3 h, 2 µM [19] was 9.4, the clearance [7] was 72 mL/min/kg and the IC50 [20] was > 2000 nM. It also gave an IC50 [21] of 763 nM, a remaining at 0.5 h, 1 µM [22] of 76% and a Cmax [23] of 2390 ng/mL. It also gave a bioavailability [24] of 100%, a half-life [25] of 1.2 h and an IC50 [2] of 355 nM. For the same compound, the Cmax [8] was 1660 ng/mL, the half-life [9] was 1.5 h and the Vd [10] was 6 L/kg. For the same compound, the Cmax [11] was 411 ng/mL, the Cmax [26] was 4600 ng/mL and the IC50 (CDK9/cyclin T1) was 97 nM. It also gave a half-life [27] of 1.2 h.

For `CC(C)(C)c1cnc(CSc2cnc(NC3CCCC(N)C3)s2)o1` (stereo not given), the IC50 [1] was 158 nM and the IC50 [2] was > 10000 nM.
